High-throughput results: PubChem BioAssay, several laboratories
MIN6 prolif: inducers of beta-cell replication in MIN6 cells; proliferation, % at 10 µM; actives 0.29% (n = 330,000); MIN6 cells proliferation, ATPlite luminescence, 48 h; cells starved in 0.2% serum; 100% = growth in 10% serum;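 active = compounds whose signal lies at least 3.5 SD above the mean of all wells on their plate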;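 note: 0% = DMSO-treated cells in low-serum medium and 100% = 10% serum control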
TLR4 MyD88 comp: blocks binding of human TLR4 to MyD88. actives 0.18% (n = 200,000). AID 861. inhibition, % at 8.4 µM. O00206+Q99836. HeLa CL3-4 TLR4/MyD88 BLA complementation, FRET ratio; in the data active = inhibition above about 25%;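 note: 0% = vehicle and 100% = reference inhibitor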
NOD2 RIPK2 PPI: blocks binding of human NOD2 to RIPK2 | O43353 | CHO BLA complementation NOD2-RIPK2, CCF4 ratio | inhibition, % at 4.98 µM | actives 0.38% (n = 360,000) | AID 624267; in the data active = inhibition above about 21%;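 note: 0% = vehicle only and 100% = reference blocker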
Target sequence (O43353 whole entry, looked up): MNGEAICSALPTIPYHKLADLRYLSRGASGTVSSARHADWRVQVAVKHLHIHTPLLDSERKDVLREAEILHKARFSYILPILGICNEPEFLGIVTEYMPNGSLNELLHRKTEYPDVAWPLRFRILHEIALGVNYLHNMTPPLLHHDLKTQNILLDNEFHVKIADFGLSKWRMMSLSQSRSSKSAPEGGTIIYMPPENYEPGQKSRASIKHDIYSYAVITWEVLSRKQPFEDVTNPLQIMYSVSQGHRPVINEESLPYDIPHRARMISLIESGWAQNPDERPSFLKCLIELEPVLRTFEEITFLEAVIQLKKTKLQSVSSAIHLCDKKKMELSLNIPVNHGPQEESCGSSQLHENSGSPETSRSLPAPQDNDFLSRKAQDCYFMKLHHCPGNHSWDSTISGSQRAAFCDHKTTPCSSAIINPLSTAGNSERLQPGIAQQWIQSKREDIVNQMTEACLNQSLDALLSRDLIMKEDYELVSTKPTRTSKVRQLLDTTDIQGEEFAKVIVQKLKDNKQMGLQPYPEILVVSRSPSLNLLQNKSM
MC4R antag cAMP: blocks human MC4R cAMP signaling | P32245 | MC4R-expressing cells, MTII-stimulated cAMP, LANCE TR-FRET | inhibition, % at 6.5 µM | actives 0.48% (n = 360,000) | AID 540295;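 active = inhibition above its plate's cutoff, the mean of tested wells on that plate plus 3 SD, cut at about 29% in these data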;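 note: 0% = Melanotan II alone and 100% = Melanotan II plus saturating MCL0020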
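System: U2OS cells stably expressing human melanocortin 4 receptor (MC4R). Reagent: Melanotan II challenge after compound preincubation. Doses: 6.5 µM. Times: 30-min compound, 1-h challenge, 1-h detection, room temperature. Measured by: TR-FRET with Eu-cAMP and labeled anti-cAMP, 671 nm. Replicates: singlicate.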
TLR9-MyD88 inh: blocks human TLR9 binding to MyD88; actives 0.21% (n = 340,000); CHO BLA complementation TLR9-MyD88, CCF4 FRET ratio; AID 504734; Q9NR96+Q99836; inhibition, % at 4.98 µM;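 active = inhibition above the mean over all tested compounds plus 3 SD, cut at about 21% in these data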;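 note: 0% = DMSO only wells and 100% = clavulanate BLA inhibitor control wells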
MC4R barr agon: human MC4R agonism via beta-arrestin. P32245. U2OS MC4R beta-arrestin complementation, luminescence; percent of melanotan II response, DMSO zero. activation, % at 8.9 µM. actives 0.98% (n = 360,000). AID 540308;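 active = activation above a per-plate cutoff, the mean activation of sample wells on that plate plus 3 SD, cut at about 8% in these data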
TLR9-MyD88 conf: TLR9-MyD88 interaction inhibition, confirmation. actives 51% (n = 680). AID 540250. shares compounds with TLR9-MyD88 inh. inhibition, % at 4.98 µM. CHO TLR9/MyD88 BLA complementation, CCF4 FRET ratio;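 active = mean inhibition across three repeats above about 21% taken from the earlier screen, limit read from the data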;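 note: blue over green emission ratio reports constitutive TLR9 MyD88 association via BLA complementation; 0% = DMSO vehicle wells and 100% = clavulanate BLA inhibitor wells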
BLA counter: beta-lactamase reporter inhibition, counter-screen artifact; shares compounds with TLR9-MyD88 inh; actives 7% (n = 680); CHO-BLA cells, CCF4 FRET ratio, BLA reporter; inhibition, % at 4.98 µM;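 active = mean inhibition above a 50% cutoff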;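 note: counterscreen of TLR9-MyD88 hits on CMV-driven BLA in CHO-K1 cells; 0% = DMSO alone and 100% = clavulanate blocking BLA; higher means less blue over green ratio so more BLA blockade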
TLR9 CHO tox: CHO cell toxicity counter-screen for TLR9-MyD88 inhibitors; shares compounds with TLR9-MyD88 inh; TLR9-MyD88 CHO cells cytotoxicity, luminescence; inhibition, % at 4.98 µM; actives 39% (n = 680); in the data active = inhibition above about 11%
U2OS cAMP counter: counter-screen for MC4R antagonists: nonselective cAMP signaling inhibitors. actives 26% (n = 1,600). inhibition, % at 6.5 µM. shares compounds with MC4R antag cAMP. parental U2OS, forskolin cAMP, LANCE TR-FRET;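 active = mean inhibition over triplicates above the low-control well mean plus 3 SD, set per campaign, cut at about 13% in these data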;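 note: signal is single emission at 671 nm which falls as cellular cAMP rises; 0% = forskolin-stimulated wells and 100% = buffer without forskolin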
MC4R cAMP antag: human MC4R cAMP antagonism confirmation. shares compounds with MC4R antag cAMP. actives 27% (n = 1,600). MC4R-expressing cells, MTII-stimulated cAMP, TR-FRET. inhibition, % at 6.5 µM; in the data active = inhibition above about 29%;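 note: 0% = agonist stimulated wells alone and 100% = agonist stimulated wells plus saturating reference antagonist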
MC4R barr conf: human MC4R beta-arrestin agonism confirmation. shares compounds with MC4R barr agon. U2OS MC4R beta-arrestin recruitment, luminescence; scaled DMSO 0%, Melanotan II 100%. activation, % at 8.9 µM. actives 31% (n = 2,400);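 active = mean activation across replicates above the hit cutoff set in the earlier primary screen, cut at about 8% in these data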
MOR DOR agonist: activates mu-delta opioid heterodimer, MC4R agonist counter-screen; U2OS PathHunter beta-arrestin, beta-gal luminescence; percent of deltorphin B response, DMSO zero; activation, % at 9.2 µM; actives 5.8% (n = 2,400); shares compounds with MC4R barr agon;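 active = mean activation across replicates exceeds the hit threshold derived in the earlier primary screen, cut at about 18% in these data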;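 note: 100% = deltorphin B at 0.9 µM final and 0% = DMSO alone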
Starred values were filed as active, the others as inactive; nt = no result given. In the library only some 2.1% were active in any assay of this set; here they are far more common.

SMILES	MIN6 prolif	TLR4 MyD88 comp	NOD2 RIPK2 PPI	MC4R antag cAMP	TLR9-MyD88 inh	MC4R barr agon	TLR9-MyD88 conf	BLA counter	TLR9 CHO tox	others
COc1ccc(-c2cc(C(=O)NCc3ccco3)c3ccccc3n2)c(OC)c1	-1	nt	-4	0	33*	-2	1	-1	-2
CC(OC(=O)/C(C#N)=C/c1ccc(N(C)C)cc1)C(=O)NCc1ccco1 (centres undefined)	-2	nt	4	73*	24*	-2	8	9	-4	U2OS cAMP counter=41*;MC4R cAMP antag=78*
O=C(Cc1ccon1)c1ccc(O)cc1O	0	nt	4	17	-6	-3	nt	nt	nt
COc1ccc(C(=O)NCC(=O)N/N=C/C(C)=C/c2ccccc2)cc1OC	0	0	2	0	21*	0	1	-2	-1
CCSc1nnc(NC(=O)CSc2nnc(C)c(=O)n2N)s1	0	-31	-4	-2	-2	-5	nt	nt	nt
COc1cc(/C=N/c2oc(C)c(C)c2C#N)cc(Br)c1O	-2	nt	-1	4	-1	0	nt	nt	nt
O=Nc1c(O)n(Cc2cccc(C(F)(F)F)c2)c2ccccc12	-4	12	13	6	33*	11*	9	9	2	MC4R barr conf=8;MOR DOR agonist=9
CSc1ncccc1C(=O)OCC(=O)N1CC(=O)Nc2ccccc21	-4	nt	6	1	-1	-2	nt	nt	nt
COc1ccc(NC(=O)/C(Cl)=C(/Cl)S(=O)Cc2ccc(Cl)cc2)cn1 (centres undefined)	-5	25	68*	76*	54*	-7	56*	36	99*	U2OS cAMP counter=11;MC4R cAMP antag=54*
CCOc1ccc2nc(SCC(=O)NNC(=O)c3ccco3)c(C)cc2c1	1	nt	1	0	-15	-1	nt	nt	nt
Cc1cc(N2CCCC(C(=O)Nc3cccc(Cl)c3)C2)n2ncnc2n1 (centres undefined)	-4	14	4	3	-4	-2	nt	nt	nt
Cc1nccn1CCOc1ccccc1Cl	0	nt	3	2	-6	0	nt	nt	nt
COc1ccc(OCc2nnc(SCC(=O)Nc3ccccc3F)o2)cc1	2	nt	-4	-3	-5	0	nt	nt	nt
COc1ccccc1NS(=O)(=O)NC(=O)c1c(C)[nH]c2ccccc12	-2	nt	-6	-3	21*	-2	-2	-4	3
Cc1cccc(OC(=O)c2sc(Cl)nc2C)c1	-5	4	-3	32*	-5	-2	nt	nt	nt	U2OS cAMP counter=14*;MC4R cAMP antag=32*
COc1ccccc1[C@@H]1C(c2ccccc2)=NN(c2ccc(Br)cc2)[C@H]1C(=O)N1CCOC1=O	nt	nt	-2	1	-17	-1	nt	nt	nt
C=CC[C@@H](CC(=O)N(CCO)Cc1ccccc1)C(=O)N[C@H](COC(=O)[C@@H](CC=C)Cc1ccc(F)cc1)Cc1c[nH]c2ccccc12	-6	nt	-11	29*	1	0	nt	nt	nt	U2OS cAMP counter=2;MC4R cAMP antag=5
COc1cc(C2NCC(c3ccc(Cl)cc3Cl)c3c2[nH]c2ccccc32)cc(OC)c1OC (centres undefined)	-5	-2	-4	36*	2	6	nt	nt	nt	U2OS cAMP counter=6;MC4R cAMP antag=11
Cc1nn(C)cc1/C=N/NC(=O)C(C)(C)Oc1ccc(Cl)cc1	-2	-8	-22	6	-5	-1	nt	nt	nt
O=[N+]([O-])c1ccc(Sc2cc[n+]([O-])c3ccccc23)c([N+](=O)[O-])c1	-4	nt	-1	-4	32*	1	24*	7	30*
COCCNc1nc(Nc2ccc(F)cc2)c2sccc2n1	nt	nt	-11	0	nt	1	nt	nt	nt
Cc1nn(-c2ccccc2)c(N2CCCC2)c1/C=N/NC(=S)Nc1ccc(F)cc1	-5	nt	-4	10	-2	1	nt	nt	nt
COc1cc(/C=C/C(=O)O)cc(S(=O)(=O)NCc2ccc3c(c2)OCO3)c1OC	0	1	-7	0	21*	-3	3	0	-5
Cc1cccc(C)c1N1C(=O)c2cccc([N+](=O)[O-])c2C1=O	1	-16	3	-1	0	-2	nt	nt	nt
O=C(c1ccc(Br)o1)N1CCN(CCc2ccncc2)CC1	-3	nt	-3	2	-1	-1	nt	nt	nt
SMILES	MIN6 prolif	TLR4 MyD88 comp	NOD2 RIPK2 PPI	MC4R antag cAMP	TLR9-MyD88 inh	MC4R barr agon	TLR9-MyD88 conf	BLA counter	TLR9 CHO tox	others
CCCCCCCC1CC(/C(C)=N/NC(N)=O)OC1=O (centres undefined)	-1	-9	4	10	4	-2	nt	nt	nt
Clc1ccc(/C=N/NC2=Nc3cccc4cccc2c34)cc1	0	5	11	-6	29*	16*	14	12	7	MC4R barr conf=22*;MOR DOR agonist=8
COc1ccc(C2=CC(c3ccco3)n3ncnc3N2)cc1 (centres undefined)	-1	8	21*	1	28*	0	8	10	7
NS(=O)(=O)c1c(Sc2ccccc2C(=O)O)ccc2ccccc12	1	nt	10	37*	0	0	nt	nt	nt	U2OS cAMP counter=17*;MC4R cAMP antag=38*
CNC(=O)CSc1ncnc2c1cnn2-c1ccccc1	-4	10	-4	4	10	0	nt	nt	nt
COc1ccccc1S(=O)(=O)N(C)C[C@H]1OCc2cn(nn2)CCCC(=O)N([C@@H](C)CO)C[C@@H]1C	nt	nt	8	5	-10	0	nt	nt	nt
